Bioassay records deposited in PubChem by several laboratories.
A1 inh – inhibitors of the anti-apoptotic protein A1, read as caspase activation | caspase activation, % (test concentration not listed) | MEF A1-2A-BIM cells, Caspase-Glo 3/7 luminescence, 3 h; percent of clofoctol response, vehicle zero | 330,000 compounds, 0.066% hits | AID 2462;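 active = over half of replicate activation scores above 10%, or exactly half above 10 with the replicate mean above 10; inconclusive = replicate mean below 10 yet half the replicates above 10; inactive = over half of replicates below 10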
HIF activator – HIF pathway transcriptional activation. 300,000 compounds, 0.32% hits. U2OS HRE-luciferase reporter, luminescence; normalized: DMSO 0%, desferrioxamine 100%. activation, % at 7.5 µM (by protocol);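 active = mean activation of at least 10% of the iron chelator positive control signal, with at least half of replicates also reaching 10%; inconclusive = mean and replicate majority disagree about reaching 10%; inactive = mean and most replicates under 10%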
Beta apoptosis – beta cell apoptosis inhibition | INS-1E cytokine-induced death, ATP luminescence, 48 h; percent of positive-control rescue, neutral wells zero | 300,000 compounds, 0.8% hits | protection from apoptosis, % (test concentration not listed);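 active = Every replicate reaches about 75%, or at least half do and their mean reaches it too, limit read from the data; inconclusive = At least half of replicates reach the limit but their mean does not; inactive = Under half of replicates reach the limit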;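 also: 0% = cytokine-treated negative control wells and 100% = positive control rescue; higher means more ATP so stronger rescue from cytokine killing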
T cruzi inh – blocks replication of Trypanosoma cruzi | T. cruzi beta-gal in NIH3T3, luminescence, 90 h | inhibition, % (no concentration beside the values) | 300,000 compounds, 1.4% hits | AID 1885;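 active = mean inhibition across valid replicates above about 55%, limit read from the data; inconclusive = mean below that limit but half or more replicates reach it; inactive = mean below it, under half of replicates reach it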;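 also: signal also drops with host cell toxicity which is not excluded here; 0% = plate median of DMSO wells and 100% = zero luminescence signal; higher percent means less beta-gal luminescence so fewer parasites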
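Read-out: Parasite load inhibition, % | Test system: Mouse NIH/3T3 fibroblasts infected with β-gal-expressing T. cruzi Tulahuen C4 | Amount: 5,000 cells/well | Medium: DMEM, 2% fetal bovine serum | Signal: GalScreen β-gal luminescence, detergent lysis, 60 min | Timing: 3 h attach, ≥90 h co-culture | Also added: Tulahuen C4 trypomastigotes, 5000/well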
KLF5 inh – inhibitors of KLF5 expression; AID 1700; DLD-1 KLF5 promoter-luciferase reporter, luminescence; inhibition, % at 5 µM; 290,000 compounds, 0.23% hits;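 active = inhibition above a per-plate limit of that plate's mean compound inhibition plus 3 SD, cut at about 60% in these data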;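 also: 0% = DMSO wells and 100% = LY294002 at 200 µM; higher means less KLF5 promoter-driven luciferase light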
* hit, by the source's call; ? = inconclusive; · = no result shown. A selection: hits, their analogues and other compounds. The true share with any hit is near 2.3%.

SMILES | A1 inh | HIF activator | Beta apoptosis | T cruzi inh | KLF5 inh
COc1cc2c(cc1OC)CN(c1nc(CN3CCCCC3)nc3sc4c(c13)CCCC4)CC2 | 1 | 0 | 32 | 49 | -1
C[C@H](NC(=O)c1ccc(Br)cc1)C(=O)NCc1ccc(S(N)(=O)=O)cc1 | 1 | 0 | -2 | -19 | 0
CC(=O)c1ccc(N2C(=O)CC(N3CCN(S(=O)(=O)c4ccc(C)c(C)c4)CC3)C2=O)cc1 (stereo unspecified) | -1 | · | -3 | · | ·
CN(C)CCCN(C(=O)c1ccco1)c1nc2c(F)cc(F)cc2s1 | 1 | 1 | -2 | 57* | -12
O=C(Cn1c(-c2ccccc2)c[n+]2ccsc12)c1ccc([N+](=O)[O-])cc1 | 0 | 1 | 94* | 75* | -44
O=C(Nc1cc(S(=O)(=O)N2CCOCC2)ccc1-n1cncn1)c1ccc(Cl)cc1 | 0 | 1 | -3 | 63* | -34
O=C(CN1C(=O)NC2(CCCC2)C1=O)Nc1cc(Cl)ccc1Oc1ccccc1 | 0 | · | -7 | · | ·
O=C(c1ccccc1F)N1CCN(c2ccc([N+](=O)[O-])c3ncccc23)CC1 | 0 | 0 | 0 | -16 | -3
Cc1cc(-c2nnnn2-c2cc(Cl)cc(Cl)c2)no1 | 0 | 13* | 3 | -19 | -11
O=C(Nc1ccc(Br)cc1)c1cccc(-n2cnnn2)c1 | 1 | 0 | 3 | -1 | -28
Cc1cc(C)cc(NC(=O)CSc2nc(=O)n(CCCN3CCOCC3)c3c2CCCC3)c1 | 0 | 0 | 5 | 19 | ·
COc1ccc(CN(C(=O)Cc2cccs2)C(C(=O)NC2CCCC2)c2ccncc2)cc1 (stereo unspecified) | 0 | 0 | 1 | 66* | -2
O=C(COC(=O)C1CCC(N2C(=O)C3C4CCC(C4)C3C2=O)CC1)c1ccc(F)cc1 (stereo unspecified) | 1 | 0 | -11 | 0 | -18
CN1CCN(CCCOc2ccc(-c3ccccc3)cc2)CC1 | 0 | -8 | 19 | 56* | -77
CC(=O)N1CCc2c(sc(NC(=O)c3ccc([N+](=O)[O-])o3)c2C#N)C1 | · | 0 | · | -18 | -5
COc1ccc(OC)c(-c2cc(C(=O)Nc3cccc(Cl)c3)no2)c1 | 0 | 1 | 3 | 55* | -30
CC(C)(C)c1ccc(/C=C(\c2nc3ccccc3[nH]2)S(=O)(=O)c2ccccc2)cc1 | 0 | 3 | 108* | 56* | ·
Cc1ccc(C(OCC(O)CNC(CO)C(O)c2ccc([N+](=O)[O-])cc2)c2ccccc2)cc1 (stereo unspecified) | 0 | 0 | -1 | 13 | -8
Cc1ccc(-c2nn(-c3ccccc3)cc2C(=O)Nc2ccc(C)c(S(=O)(=O)N3CCOCC3)c2)cc1 | 1 | -56 | 7 | 73* | 7
C=CC[C@H](CC(=O)NCCO)C(=O)N[C@H](COC(=O)[C@H](CC=C)CC(=O)OC(C)(C)C)Cc1c[nH]c2ccccc12 | 1 | · | -8 | · | ·
CSCCC(NC(=O)c1ccccc1)C(=O)OCC(=O)NCc1ccco1 (stereo unspecified) | 1 | · | -2 | · | ·
COC(=O)c1c(NC(=O)Cc2cccs2)sc2c1CCC(C)C2 (stereo unspecified) | 0 | 3 | 0 | 22 | -15
COc1ccc(OC)c(NC(=O)Cn2c(=O)n(CC3CCCO3)c(=O)c3cc(OC)c(OC)cc32)c1 (stereo unspecified) | -3 | 0 | 0 | -10 | 1
CCOC(=O)N1CCN(S(=O)(=O)c2ccc(C(=O)NNc3nc4ccc(Cl)cc4s3)cc2)CC1 | 0 | 0 | 82* | -13 | -11
O=C1CCCC(O)=C1C=Nc1cccc(C(F)(F)F)c1 | 0 | 714* | -12 | -8 | -18
SMILES | A1 inh | HIF activator | Beta apoptosis | T cruzi inh | KLF5 inh
O=C1/C(=C/c2cccnc2)CCC/C1=C\c1cccnc1 | 0 | · | 100* | · | -3
COc1ccc([N+](=O)[O-])c(S(=O)(=O)c2ccccc2)n1 | 2 | 0 | 94* | 20 | 26
CSc1nc(NCc2ccccc2)c2c3c(sc2n1)CN(C)CC3 | 0 | 1 | -3 | 55* | -30
COc1ccc(/C=C/C2=CCN(Cc3ccc(OC)cc3)CC2)cc1 | 0 | 0 | 63 | 58* | 5
O=C(Nc1cccc(NC(=O)c2cccs2)c1)c1ccc([N+](=O)[O-])o1 | 1 | 1 | 12 | 68* | -5
COC(=O)c1ccc(/C=N\NC(=O)c2c(C)nc3ccc(Cl)cn23)cc1 | 1 | 0 | 0 | -9 | -2
Cc1cccc(NC(=O)CN2CCN(C(=O)c3cccc(-n4cnnn4)c3)CC2)c1C | 1 | · | 1 | · | ·
COc1ccc(S(=O)(=O)Nc2c(C)nn(C)c2C)cc1Br | 0 | · | 1 | · | ·
O=C(Nc1cccc(S(=O)(=O)N2CCOCC2)c1)c1cn(-c2ccccc2)nc1-c1ccccc1 | 0 | 0 | 7 | 9 | -34
O=C(Nc1ccccc1Cc1ccccc1)c1ccncc1 | 0 | 0 | -1 | 59* | -19
O=S(=O)(Cc1ccc(Cl)cc1)NCc1ccc2c(c1)OCO2 | 1 | 0 | -1 | -2 | -4
CCOC(=O)c1c(NC(=O)Cn2cc([N+](=O)[O-])cn2)sc2c1CCC2 | 0 | 0 | -1 | 9 | 16
CN(CCOc1ccccc1)CCOc1ccccc1 | 0 | 2 | 4 | 17 | -14
O=C(N/N=C/c1ccc(-c2cccc([N+](=O)[O-])c2)o1)c1cccs1 | 0 | 1 | 6 | 80* | 3
CN(C)CCCNC(=O)c1cc2c3ccccc3n(C)c2s1 | -1 | 0 | 2 | 74* | 14
Cc1cc(C)c(S(=O)(=O)c2ccc(Cl)cc2C)c(Cl)n1 | 1 | 0 | -14 | 56* | -13
CN1CCN(C2Cc3ccccc3Sc3ccc(Cl)cc32)CC1 (stereo unspecified) | 0 | · | 9 | · | ·
N#CC(C(=O)OC1CCCCC1)c1nc2ccccc2nc1N1CCCCC1 (stereo unspecified) | · | 0 | · | 67* | -32
C/C(=N/NC(=O)CN(c1ccccc1)S(=O)(=O)c1ccccc1)c1ccccc1O | 1 | -4 | 109* | 7 | 22
C=C(C)CNC(=O)c1ccc2nc(Cc3ccc(OC)cc3)oc2c1 | -7 | 11* | · | 2 | -151
O=C(N/N=C/c1cc(Br)ccc1O)C(c1ccncc1)N1CCOCC1 (stereo unspecified) | 0 | 12* | · | -11 | 15
CC(=O)c1ccc(N(C(=O)c2csnn2)C(C(=O)NC(C)(C)C)c2cccs2)cc1 (stereo unspecified) | 4 | 35* | 1 | -6 | -9
